Measurements as given in ChEMBL document CHEMBL1124192, “Cyclopentenylcytosine. A carbocyclic nucleoside with antitumor and antiviral properties” (J Med Chem, 1988).
Converted amounts (≈) assume the structure as drawn. “And” between values parts separate entries of the source, which are not always exact repeats. Equal values may be shown once.

What was measured:
Human alphaherpesvirus 3 [1] = test: Compound was tested for antiviral activity against Varicella-Zoster from human diploid foreskin cells in mono layer culture at 10 ug/ml; type: functional
Method in brief: (§1)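 VZV isolate DM625 on Huf cells (human diploid foreskin monolayers). Inoculum was left on after 1 h adsorption at 37 °C. Drug overlay in MEM + 2% FBS without agarose, refed with fresh drug at 72 h, in 2% CO2. Cells fixed in 10% formalin and stained with methylene blue; plaques counted day 6. % plaque reduction versus untreated virus controls, triplicates.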

L1210 [2] = test: Number of 60-day survivors out of 9 tested at dose 1.5 mg/kg administered intraperitoneally; type: functional, Mus musculus; details: route intraperitoneal
Yellow fever virus = test: Tested for inhibition of virus-induced cytopathogenic effect and cytotoxicity of compound against yellow fever virus with asibi strain vero cell; type: functional
[3] = tested on: Vesicular stomatitis virus; test: Tested for inhibition of virus-induced cytopathogenic effect and cytotoxicity of compound against vesicular stomatitis RNA virus with indiana strain in L929 cell; type: functional
Vero [4] = test: Cytotoxicity of compound was determined by reduction in number of viable vero monolayer cells after treatment with 0.1 ug/mL for 4 days; type: functional, Chlorocebus sabaeus
Method in brief: (§2)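 Vero monolayers in duplicate cultures, exposed to each drug concentration in medium at 37 °C in a CO2 incubator for 4 days. Viable cells counted by trypan blue exclusion, and % reduction calculated against untreated control cultures.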

L1210 [5] = test: Median percent increase in life span of tumored, treated mice relative to tumored, untreated controls after intraperitoneal dose 1 mg/kg daily (1-9 days); type: functional; details: Mus musculus, L1210, ip
[6] = tested on: Japanese encephalitis virus; test: Tested for inhibition of virus-induced cytopathogenic effect and cytotoxicity of compound against Japanese encephalitis virus with […] strain in vero cell; type: functional
Cytomegalovirus [7] = test: Log value for antiviral activity against Cytomegalovirus (AD169) from MRC5 diploid human embryonic lung cells at 3.2 ug/mL; type: functional
Method in brief: (§3)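 CMV AD169 yield reduction in MRC5 cells. Subconfluent monolayers infected at MOI 0.2 PFU/cell for 1.5 h at 37 °C, rinsed, then fed drug in MEM + 2% FBS, in duplicate. Drug refed on day 3, cultures harvested on day 6 by freeze-thaw and pooled. Yield titrated by plaque assay under 0.25% agarose overlay for 5–6 days, then formalin-fixed and methylene blue-stained for plaque counts.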

Mus musculus [8] = test: Compound was tested for antitumor activity against human LOX melanoma tumor xenografts in athymic mice at dose 2.25 mg/kg administered intraperitoneally; type: functional; details: ip, route intraperitoneal
Method in brief: (§4)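 Athymic mice carrying human LOX melanoma. Drug given ip in saline on a QD1-9 schedule, at several dose levels. Life-span experiment ended on day 30. Read-out is % increase in life span versus untreated tumoured controls, with long-term survivors included.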

P388 [9] = test: Compound was tested for antitumor activity against P388 leukemia in mouse at dose 1.5 mg/kg administered intraperitoneally in experiment 2; type: functional; details: P388, ip, route intraperitoneal
Method in brief: (§5)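 Mice bearing L1210, L1210/ara-C, P388 or P388/ara-C leukaemia. Tumour implanted at the site each line names: ip, sc or ic. Drug given ip in physiologic saline on a QD1-9 schedule, at several dose levels per experiment. Life-span runs ended on day 30. Read-out is median % increase in life span versus tumoured untreated controls, with long-term survivors included.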

Human alphaherpesvirus 3 [10] = test: Compound was tested for antiviral activity against Varicella-Zoster from human diploid foreskin cells in mono layer culture at 0.32 ug/ml; type: functional; method in brief: as §1
P388 [11] = test: Number of 30-day survivors out of 6 mice at dose 1.5 mg/kg administered intraperitoneally; type: functional, Mus musculus; details: route intraperitoneal
Punta Toro virus = test: Inhibitory dose of compound required to inhibit cytopathogenic effects of Punta toro virus with adames strain in vero cells; type: functional; details: read-out: ID50 (the source's name)
[12] = Ratio of minimum drug concentration to ID50 of the compound (Indiana strain); type: ADME
[13] = Ratio of minimum drug concentration to ID50 of the compound(Asibi strain); type: ADME; details: read-out: Therapeutic index
Human alphaherpesvirus 3 [14] = test: Compound was tested for antiviral activity against Varicella-Zoster from human diploid foreskin cells in mono layer culture at 0.032 ug/ml; type: functional; method in brief: as §1
Mus musculus [15] = test: Compound was tested for antitumor activity against human A549 lung tumor xenografts in athymic mice at dose 2 mg/kg administered subrenal capsule in experiment 2; type: functional
Vero [16] = test: Cytotoxicity of compound was determined by reduction in number of viable vero monolayer cells after treatment with 1 ug/mL for 4 days; type: functional, Chlorocebus sabaeus; method in brief: as §2
Cytomegalovirus [17] = test: Log value for antiviral activity against Cytomegalovirus (AD169) from MRC5 diploid human embryonic lung cells at 100 ug/mL; type: functional; method in brief: as §3
Human alphaherpesvirus 3 [18] = test: Compound was tested for antiviral activity against Varicella-Zoster from human diploid foreskin cells in mono layer culture at 320 ug/ml; type: functional; method in brief: as §1
L1210 [19] = test: Median percent increase in life span of tumored, treated mice relative to tumored, untreated controls after intraperitoneal dose 0.5 mg/kg daily(for every 3 hr); type: functional; details: Mus musculus, L1210, ip
M5076 = test: Compound was tested for antitumor activity against M5076 leukemia in mouse at dose 0.5 mg/kg administered intraperitoneally in experiment 1; type: functional; details: M5076, ip, route intraperitoneal
Method in brief: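 Mice bearing M5076 tumour. Drug given ip in physiologic saline, daily on days 1-13, at several dose levels. Experiment ended on day 30. Read-out is median % increase in life span versus untreated tumoured controls, with long-term survivors included.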

L1210 [20] = test: Compound was tested for antitumor activity against L1210 leukemia in mouse at dose 2.25 mg/kg administered intraperitoneally in experiment 1; type: functional; details: L1210, ip, route intraperitoneal; method in brief: as §5
[21] = tested on: unidentified influenza virus; test: Inhibitory dose of compound required to inhibit cytopathogenic effects of influenza virus with A2/Aichi/2/68 strain in MDCK cells; type: functional; details: read-out: ID50 (the source's name)
Mus musculus [22] = test: Compound was tested for antitumor activity against human LOX melanoma tumor xenografts in athymic mice at dose 1.5 mg/kg administered intraperitoneally in experiment 2; type: functional; details: ip, route intraperitoneal; method in brief: as §4
Cytomegalovirus [23] = test: Log value for antiviral activity against Cytomegalovirus (AD169) from MRC5 diploid human embryonic lung cells at 0.32 ug/mL; type: functional; method in brief: as §3
L1210 [24] = test: Compound was tested for antitumor activity against L1210/ara-C leukemia in mouse at dose 1.5 mg/kg administered intraperitoneally; type: functional; details: L1210, ip, route intraperitoneal; method in brief: as §5
P388 [25] = test: Compound was tested for antitumor activity against P388 leukemia in mouse at dose 1 mg/kg administered intraperitoneally in experiment 1; type: functional; details: P388, ip, route intraperitoneal; method in brief: as §5
Vero [26] = test: Cytotoxicity of compound was determined by reduction in number of viable vero monolayer cells after treatment with 100 ug/mL for 4 days; type: functional, Chlorocebus sabaeus; method in brief: as §2
L1210 [27] = test: Compound was tested for antitumor activity against L1210 leukemia in mouse at dose 1.5 mg/kg administered intracerebrally in experiment 1; type: functional; details: L1210, central; method in brief: as §5
Cytomegalovirus [28] = test: Log value for antiviral activity against Cytomegalovirus (AD169) from MRC5 diploid human embryonic lung cells at 320 ug/mL; type: functional; method in brief: as §3
Vero [29] = test: Cytotoxicity of compound was determined by reduction in number of viable vero monolayer cells after treatment with 0.032 ug/mL for 4 days; type: functional, Chlorocebus sabaeus; method in brief: as §2
[30] = tested on: Japanese encephalitis virus; test: Inhibitory dose of compound required to inhibit cytopathogenic effects of Japanese encephalitis virus with […] strain in vero cells; type: functional; details: read-out: ID50 (the source's name)

SMILES: Nc1ccn([C@@H]2C=C(CO)[C@@H](O)[C@H]2O)c(=O)n1
- Plaque reduction (Human alphaherpesvirus 3 [1]): 33%
- No. of survivors (L1210 [2]): 5 count
- Virus rating (Yellow fever virus): 0.9
- Virus rating [3]: 2.4 and 3
- Reduction (Vero [4]): 50%
- ILS at 1 mg/kg (L1210 [5]): 124%
- Virus rating [6]: 2.4
- Reduction in virus yield (Cytomegalovirus [7]): 1.5 pfu/ml
- ILS at 2.25 mg/kg (Mus musculus [8]): 58%
- ILS at 1.5 mg/kg (P388 [9]): 69%
- Plaque reduction (Human alphaherpesvirus 3 [10]): 33%
- No. of survivors (P388 [11]): 3
- IC50 (Punta Toro virus): 1.01 µg/mL (≈ 4.22 µM)
- Therapeutic index [12]: 0.4
- selectivity ratio ([12]; read-out: Therapeutic index): 0.6
- selectivity ratio [13]: 0.1
- Plaque reduction (Human alphaherpesvirus 3 [14]): 3%
- ILS at 2 mg/kg (Mus musculus [15]): 92%
- Reduction (Vero [16]): 61%
- Reduction in virus yield (Cytomegalovirus [17]): 2 pfu/ml
- Plaque reduction (Human alphaherpesvirus 3 [18]): 36%
- ILS at 0.5 mg/kg (L1210 [19]): 116%
- ILS at 0.5 mg/kg (M5076): 5%
- ILS at 2.25 mg/kg (L1210 [20]): 125%
- IC50 [21]: 18.2 µg/mL (≈ 76.1 µM)
- ILS at 1.5 mg/kg (Mus musculus [22]): 80%
- Reduction in virus yield (Cytomegalovirus [23]): 1.3 pfu/ml
- ILS at 1.5 mg/kg (L1210 [24]): > 650%
- ILS at 1 mg/kg (P388 [25]): 88%
- Reduction (Vero [26]): 66%
- ILS at 1.5 mg/kg (L1210 [27]): 45%
- Reduction in virus yield (Cytomegalovirus [28]): 5.3 pfu/ml
- Reduction (Vero [29]): 3%
- IC50 [30]: 0.1 µg/mL (≈ 0.418 µM)
